CSC inhib: cancer stem cell viability inhibitors, primary screen, luminescence. 1.1% of 300,000 active. AID 2717, 2010. cancer stem cell-like cells viability. inhibition, % at 7.5 µM; in the data active = inhibition above about 75%; inconclusive = no clear call, values can overlap the other calls; tested in HMLE shEcad cells
aSyn UTR inh: MLPCN primary screen, SNCA 5' untranslated region; alpha-synuclein 5'UTR reporter, inhibitor activity; inhibition, % (tested at 7.5 µM); AID 1813, 2009; 0.82% of 300,000 active; in the data active = inhibition above about 60%; inconclusive = no clear call, values can overlap the other calls;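 note: H4 neuroglioblastoma cells stably carrying SNCA 5'UTR luciferase fusion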
SKKanGAS inh: S. pyogenes SKKanGAS growth inhibitors in kanamycin, primary screen, streptokinase expression inhibitor project, SKKanGAS strain, BacTiter-Glo luminescence; 6 h; inhibition, % at 7.5 µM; 1.3% of 300,000 active; AID 1662, 2009;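 active = mean replicate score, as percent of positive control median, at least 50; inconclusive = mean below 50 but one replicate at or above 50; inactive = mean and every replicate below 50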;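 note: strain carries kanamycin resistance gene driven by streptokinase promoter and grows in 40 µg/ml kanamycin; loss of luminescence reflects streptokinase promoter inhibition or plain growth inhibition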
T cruzi repl: inhibitors of intracellular T. cruzi growth, primary screen, luminescence, NIH3T3 host cells. T. cruzi beta-gal in NIH3T3, 90 h. inhibition, % (no concentration beside the values). 1.4% of 300,000 active;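 active = mean inhibition across valid replicates above about 55%, limit read from the data; inconclusive = mean below that limit but half or more replicates reach it; inactive = mean below it, under half of replicates reach it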;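 note: signal also drops with host cell toxicity which is not excluded here; higher percent means less beta-gal luminescence so fewer parasites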
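Test system: β-gal T. cruzi (Tulahuen C4) inside NIH/3T3 cells / Quantity: 5,000 cells/well / Measured by: luminescence from GalScreen with 0.05% NP40, read after 60 min / Medium: DMEM plus 2% FBS / Measure: parasite load inhibition, % / Reagent: Tulahuen C4 trypomastigotes, 5000/well / Schedule: co-culture of at least 90 h after 3 h attachment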
Mdm2 MdmX PPI: inhibitors of human Mdm2-MdmX association, primary screen, cell-based, luminescence, split luciferase, SaOS-2, uHTS; Protein Mdm4 (Homo sapiens) + E3 ubiquitin-protein ligase Mdm2 (Homo sapiens), …; SaOS-2 split-luciferase Mdm2/MdmX complementation; inhibition, % at 8 µM; 3% of 330,000 active; AID 485346, 2010;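 active = inhibition of at least 50% at 8 µM in the primary screen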
Target sequence (O15151 whole entry, looked up): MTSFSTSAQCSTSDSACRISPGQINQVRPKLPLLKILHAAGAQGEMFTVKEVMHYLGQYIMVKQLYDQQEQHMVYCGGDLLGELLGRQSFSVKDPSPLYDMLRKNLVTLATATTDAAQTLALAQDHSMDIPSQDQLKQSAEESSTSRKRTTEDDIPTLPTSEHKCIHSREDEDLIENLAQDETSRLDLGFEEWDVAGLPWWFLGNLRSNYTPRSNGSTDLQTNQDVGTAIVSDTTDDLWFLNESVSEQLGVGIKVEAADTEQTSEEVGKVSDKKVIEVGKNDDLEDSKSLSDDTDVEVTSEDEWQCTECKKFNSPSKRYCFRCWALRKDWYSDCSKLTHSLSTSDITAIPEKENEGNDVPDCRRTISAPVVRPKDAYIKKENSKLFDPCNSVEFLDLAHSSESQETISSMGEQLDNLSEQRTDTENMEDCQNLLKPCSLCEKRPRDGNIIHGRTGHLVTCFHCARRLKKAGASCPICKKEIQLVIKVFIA
Target sequence (Q00987 whole entry, looked up): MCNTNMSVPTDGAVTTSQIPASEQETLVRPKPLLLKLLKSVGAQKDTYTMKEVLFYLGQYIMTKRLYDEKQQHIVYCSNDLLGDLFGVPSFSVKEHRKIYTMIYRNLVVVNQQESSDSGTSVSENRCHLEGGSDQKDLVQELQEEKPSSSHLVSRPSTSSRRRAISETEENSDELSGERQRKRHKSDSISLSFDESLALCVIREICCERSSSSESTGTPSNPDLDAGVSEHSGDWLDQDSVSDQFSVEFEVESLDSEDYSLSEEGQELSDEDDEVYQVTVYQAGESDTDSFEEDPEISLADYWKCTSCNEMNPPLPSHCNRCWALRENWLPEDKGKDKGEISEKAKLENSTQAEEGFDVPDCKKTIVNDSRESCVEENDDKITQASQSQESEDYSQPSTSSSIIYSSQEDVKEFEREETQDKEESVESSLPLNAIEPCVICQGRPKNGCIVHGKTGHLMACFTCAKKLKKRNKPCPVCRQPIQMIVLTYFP
Mdm2 MdmX conf: Mdm2-MdmX complex disruptors, retested hits, confirmation, luminescence, single concentration; 55% of 10,000 active; inhibition, % at 8 µM; shares compounds with Mdm2 MdmX PPI; Mdm2-MdmX binding, luminescent assay; AID 489028, 2010; in the data active = inhibition above about 40%
Full FLuc ctr: full-length luciferase signal inhibition, confirmation, counter-screen for Mdm2/MdmX interaction inhibitor project, cell-based, single concentration, SaOS-2; shares compounds with Mdm2 MdmX PPI; SaOS-2 full-length luciferase counterscreen, luminescence; inhibition, % at 8 µM; 77% of 6,200 active;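 active = mean inhibition at 8 µM reaching about 37%, which flags the compound as non-specific, limit read from the data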;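 note: p53-null SaOS-2 cells with luciferase driven by a doxycycline-inducible promoter; compound on cells about two nights before reading with doxycycline added after day one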
Numbers stand for hits; i = inactive; ? = inconclusive; nt = not tested or not shown. Compounds with a hit are over-represented: about 5.4% of the library has one in this group of screens.

SMILES | CSC inhib | aSyn UTR inh | SKKanGAS inh | T cruzi repl | Mdm2 MdmX PPI | Mdm2 MdmX conf | others
CN(C)CCNC(=O)COc1ccc(C23CC4CC(CC(C4)C2)C3)cc1 | 82 | i | i | 68 | 66 | i
Cc1ccc2nc3n(c(=O)c2c1)-c1ccccc1C(=O)NC3Cc1ccccc1 (stereo not given) | i | nt | nt | nt | i | nt
Cc1cccc(NC(=O)c2nc[nH]c2C(=O)Nc2ccccc2[N+](=O)[O-])c1 | i | i | i | i | 51 | i
CCOC(=O)C(CN1CCCC1)c1ccccc1 (stereo not given) | i | i | i | i | i | nt
N/C(Cn1cncn1)=N\OC(=O)c1ccc(Cl)cc1 | i | i | i | i | 51.0 | i
COC(=O)c1cc2ccsc2n1CC(=O)N(C)c1ccccc1 | nt | i | i | i | i | nt
CCOC(=S)SCC(=O)Nc1nc(-c2ccccc2)cs1 | i | i | i | i | 60 | 57 | Full FLuc ctr=100
CN(C)S(=O)(=O)c1cccc(NC(=O)COC(=O)CCc2nc3ccccc3s2)c1 | i | i | i | i | i | nt
COC(=O)C1CCN(C(=O)COc2ccc(S(=O)(=O)N3CCOCC3)cc2Cl)CC1 | nt | nt | nt | nt | i | nt
C[C@H](NC(=O)c1nc[nH]c1C(=O)N[C@@H](C)c1ccccc1)C(=O)OC(C)(C)C | i | i | i | i | i | nt
COc1cc(-c2cc(-c3ccc(F)cc3)nc(N)c2C#N)ccc1O | nt | i | i | i | 71 | 52 | Full FLuc ctr=56
Cc1cc(C=C2C(=O)c3ccccc3C2=O)c(C)n1-c1cccc(C(=O)O)c1 | i | i | i | i | i | nt
Cc1ccc2c(c1)C1CN(C)CCC1N2S(=O)(=O)c1cc(C(F)(F)F)ccc1Cl (stereo not given) | i | nt | nt | nt | i | nt
CC(C)n1cnc2c(Nc3cccc(Cl)c3)nc(NCCCO)nc21 | i | i | i | i | 72.9 | 73.8 | Full FLuc ctr=71.7
COc1ccc(-c2csc(N3CCN(c4cc(C)nc5ccccc45)CC3)n2)cc1OC | 95 | i | i | i | 96 | 58 | Full FLuc ctr=74
CCOC(=O)N1CCN(S(=O)(=O)c2ccc(C(=O)Nc3nnc(CSC)o3)cc2)CC1 | i | i | i | i | i | nt
C/C(=N\Nc1nc2ccccc2[nH]1)c1cc2ccccc2o1 | i | i | i | i | i | nt
C=CCc1cccc(/C=N/NC(=O)C(C)Nc2cccc(C)c2)c1O (stereo not given) | i | i | 60 | 81 | 71 | 56 | Full FLuc ctr=i
Cc1c(N=C2N=C(NC(=O)c3ccc(F)cc3)c3ccccc32)c(=O)n(-c2ccccc2)n1C | i | i | i | i | 80.6 | i
Cc1ccc(-c2nn3c(C)nnc3c3ccccc23)cc1S(=O)(=O)N(C)CCO | i | i | i | i | 53 | i
OCCN1CCN(c2nc(-c3ccccc3)nc3c2oc2ccccc23)CC1 | i | i | i | i | 53.9 | i | Full FLuc ctr=53.7
COc1cc2c(cc1C1NC(=S)NC(C)=C1C(N)=O)CCCC2 (stereo not given) | nt | i | i | i | 66.4 | i | Full FLuc ctr=85.7
CC(=O)c1c(C)[nH]c(C(=O)Nc2ccc(Cl)c(S(=O)(=O)N3CCOCC3)c2)c1C | i | i | i | i | 59 | i
Clc1ccc(OCc2nc(-c3ccccn3)no2)c(Br)c1 | i | i | i | i | i | nt
Cc1cc(OC(C)C(=O)NCCCN2CCOCC2)ccc1Cl (stereo not given) | i | i | i | i | i | nt
SMILES | CSC inhib | aSyn UTR inh | SKKanGAS inh | T cruzi repl | Mdm2 MdmX PPI | Mdm2 MdmX conf | others
O=C(C[n+]1cccc(C(=O)N/N=C/c2cccc([N+](=O)[O-])c2)c1)c1ccccc1 | nt | nt | nt | nt | i | nt
COc1ccc(Br)cc1[C@H]1[C@@H]2C=CCC[C@@]2(C)C(=O)N1Cc1ccccc1 | i | i | ? | i | i | nt
CC(C)N(C(=O)[C@H]1CC(CC(=O)NCc2cccc(C(F)(F)F)c2)C(=O)N2CCc3c([nH]c4ccccc34)[C@]12C)C(C)C (stereo not given in full) | nt | nt | nt | nt | 63.8 | i
COc1cc(/C=C/C(=O)OCC(=O)c2ccc3c(c2)NC(=O)CO3)ccc1OC(F)F | nt | nt | nt | nt | i | nt
CCN(Cc1ccccc1)C(=O)c1cc(-c2ccc(OC)c(OC)c2)nc2ccccc12 | i | i | i | i | i | nt
O=C(Nc1ccccc1Cl)C1CCCN(S(=O)(=O)c2cccc3cccnc23)C1 (stereo not given) | i | i | i | i | i | nt
Cc1cc(NC(=O)CCC(=O)N(c2ccc(F)cc2)C(C(=O)NC2CCCC2)c2ccc(C)o2)no1 (stereo not given) | nt | i | i | i | i | nt
CCn1cnc2cc(NS(=O)(=O)c3ccc(OC)c(OC)c3)ccc21 | i | i | i | i | i | nt
C=C[C@H](CC(C)C)N(Cc1ccccc1)S(=O)(=O)N(Cc1ccc(OC)cc1)[C@H](C=C)CC(C)C | i | nt | nt | nt | 58 | i
Cc1ccc(/C(=N\O)c2oc3c(C)c4oc(=O)cc(C)c4cc3c2C)cc1 | 105 | i | i | 59 | 74 | i
COc1cc(-c2ccc3oc(-c4ccsc4)cc(=O)c3c2)cc(OC)c1OC | i | nt | nt | nt | 72.6 | i
CC(=O)Nc1nnc(SCC(=O)Nc2ccc(N3CCOCC3)c(Cl)c2)s1 | i | i | i | i | 59 | i
CC[C@]12c3[nH]c4cc(CCC(=O)N(C)C)ccc4c3CCN1C(=O)[C@@H](CC(=O)NCC13CC4CC(CC(C4)C1)C3)C[C@@H]2C(=O)N1CCN(C(=O)c2ccco2)CC1 | nt | nt | nt | nt | 50.2 | i
Cc1nc2c(C)cccc2c2c1CCN2c1ccccc1F | i | i | i | i | i | nt
COC(=O)c1ccc(COC(=O)CNC(=O)c2cccs2)cc1 | i | i | i | i | i | nt
O=c1c2ccccc2sn1-c1ccc(F)cc1 | i | nt | nt | nt | 50.9 | i
CC1CCCC(NC(=O)COC(=O)c2sc3ccccc3c2Cl)C1C (stereo not given) | i | i | i | i | i | nt
O=C(COC(=O)C1CC2C=CC1C2)Nc1cccc(S(=O)(=O)N2CCCCCC2)c1 (stereo not given) | i | i | i | i | i | nt
Cc1cccc(CNC(=O)c2ccc(NC(=O)C3=CSCCO3)cc2)c1 | i | i | i | i | i | nt
CCOc1ccccc1NC(=S)NCC1CCCO1 (stereo not given) | i | i | i | i | i | nt
CCN(CC)c1ccc(/C=N/NC(=O)CNC(=O)C2COc3ccccc3O2)c(O)c1 (stereo not given) | i | i | 59 | 63 | 77 | 76 | Full FLuc ctr=i

High-throughput results deposited in PubChem BioAssay by several laboratories.
